Test results published in ChEMBL document CHEMBL4368917, “Synthesis and Evaluation of a QS-17/18-Based Vaccine Adjuvant” (J Med Chem, 2019).
The source made the active and inactive calls. The calls are words filed in the database; no cut-off is given here.

How the values were obtained:
Mus musculus [1] = assay: Potentiation of serum IgG/recombinant Porphyromonas gingivalis HagB induced-immune response in BALB/c mouse at 100 ug, sc immunized on day 14 and 28 after 42 days by ELISA; type: functional, organism-based
In short: (§1)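 Mice from Frederick Cancer Research were immunized with rHagB plus adjuvant (100 or 50 μg; adjuvant given at 1.0 mg/mL as solution or suspension with antigen). Retro-orbital blood was collected before and after immunization, and serum was stored at −20 °C. ELISA plates were coated with rHagB (1 μg/mL) in borate buffered saline pH 8.2; serial two-fold serum dilutions were run in duplicate.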

Mus musculus [2] = assay: Potentiation of recombinant Porphyromonas gingivalis HagB induced Th1/Th2 immune response in BALB/c mouse assessed as increase in IgG2a levels at 100 ug, sc measured at week 4 and 6 by ELISA; type: functional, organism-based; in short: as §1
[3] = Toxicity in BALB/c mouse assessed as effect on body weight at 100 ug, sc measured after 41 days; type: organism-based; conditions: in vivo, 984 h
In short: (§2)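 Mice were weighed before each immunization and on day 42 after the last immunization. Adjuvant was given with rHagB antigen at 100 μg, or at 50 μg for one group.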

Mus musculus [4] = assay: Potentiation of recombinant Porphyromonas gingivalis HagB induced Th1/Th2 immune response in BALB/c mouse assessed as increase in IgG1 levels at 100 ug, sc measured at week 4 by ELISA; type: functional, organism-based; in short: as §1
Mus musculus [5] = assay: Potentiation of serum IgG/recombinant Porphyromonas gingivalis HagB induced immune response n BALB/c mouse at 100 ug, sc immunized on day 14 and 28 measured week 4 and 6 post immunization by ELISA; type: functional, organism-based; in short: as §1
[6] = Toxicity in BALB/c mouse assessed as effect on body weight at 50 to 100 ug, sc measured after 41 days; type: organism-based; conditions: in vivo, 984 h; in short: as §2
Mus musculus [7] = assay: Potentiation of recombinant Porphyromonas gingivalis HagB induced Th1/Th2 immune response in BALB/c mouse assessed as increase in IgG1 levels at 100 ug, sc measured at week 4 and 6 by ELISA; type: functional, organism-based; in short: as §1
Mus musculus [8] = assay: Potentiation of recombinant Porphyromonas gingivalis HagB induced Th1/Th2 immune response in BALB/c mouse assessed as increase in IgG1 levels at 50 ug, sc measured at week 4 and 6 by ELISA; type: functional, organism-based; in short: as §1
Mus musculus [9] = assay: Potentiation of recombinant Porphyromonas gingivalis HagB induced Th1/Th2 immune response in BALB/c mouse assessed as increase in IgG2a levels at 50 ug, sc measured at week 4 and 6 by ELISA; type: functional, organism-based; in short: as §1

Compound | Activity (Mus musculus [1]) | Activity (Mus musculus [2]) | Activity [3] | Activity (Mus musculus [4]) | Activity (Mus musculus [5]) | Activity [6] | Activity (Mus musculus [7]) | Activity (Mus musculus [8]) | Activity (Mus musculus [9])
CCCCCCCCCCCCNC(=O)[C@H]1O[C@@H](O[C@H]2CC[C@]3(C)[C@H]4CC=C5[C@@H]6CC(C)(C)CC[C@]6(C(=O)O[C@@H]6O[C@H](C)[C@H](O)[C@H](O)[C@H]6O[C@@H]6O[C@@H](C)[C@H](O[C@@H]7OC[C@@H](O)[C@H](O[C@@H]8OC[C@](O)(CO)[C@H]8O)[C@H]7O)[C@@H](O)[C@H]6O)[C@H](O)C[C@@]5(C)[C@]4(C)CC[C@H]3[C@]2(C)C=O)[C@H](O[C@@H]2O[C@H](CO)[C@H](O)[C@H](O)[C@H]2O)[C@@H](O[C@@H]2OC[C@@H](O)[C@H](O)[C@H]2O)[C@@H]1O | inactive | inactive | Non-Toxic | inactive | – | – | – | – | –
CCCCCCCCCCCCNC(=O)[C@H]1O[C@@H](O[C@H]2CC[C@]3(C)[C@H]4CC=C5[C@@H]6CC(C)(C)CC[C@]6(C(=O)O[C@@H]6O[C@H](C)[C@H](O)[C@H](O)[C@H]6O[C@@H]6O[C@@H](C)[C@H](O[C@@H]7OC[C@@H](O)[C@H](O[C@@H]8OC[C@@H](O)[C@H](O)[C@H]8O)[C@H]7O)[C@@H](O[C@@H]7O[C@H](CO)[C@@H](O)[C@H](O)[C@H]7O)[C@H]6O)[C@H](O)C[C@@]5(C)[C@]4(C)CC[C@H]3[C@]2(C)C=O)[C@H](O[C@@H]2O[C@H](CO)[C@H](O)[C@H](O)[C@H]2O)[C@@H](O[C@@H]2OC[C@@H](O)[C@H](O)[C@H]2O)[C@@H]1O | Active | Active | – | – | Active | Non-Toxic | Active | Active | Active
